# Compound activity deposited in PubChem by Johns Hopkins Ion Channel Center.
# Only some compounds are listed: those with a hit (about 3.8% of all), similar ones and a draw of the others.
# KCNQ1 pot: potentiates or activates the human KCNQ1 potassium channel | P51787 | CHO-K1 KCNQ1, thallium flux FluxOR fluorescence; active compounds read high | B-score at 10 µM | 310,000 tested, 0.35% active | AID 2648;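 active means fluorescence ratio B-score, a plate-corrected score, at least three library SD, with initial intensity B-score within 5 SD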
#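 Assay system: stable KCNQ1 CHO-K1 line; medium: assay buffer, equal DMSO in all wells; timing: 90 min dye loading and 20 min compound exposure, both at room temperature; technique: kinetic FluxOR thallium fluorescence, 10-s 1-Hz baseline, 110-s post-stimulus read; read-out basis: B score of baseline-normalized fluorescence ratio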
# Kir21 block: inhibitors of mouse Kir2.1 inward-rectifier potassium channel; P35561; HEK293-Kir2.1, FluxOR thallium flux fluorescence; active compounds read low; B-score at 10 µM; 310,000 tested, 0.85% active;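 active means fluorescence ratio B-score at or below minus 3 SD of library scores, with starting-brightness B-score within 2 SD, cut at about -4.2 in these data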;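 further: channel flux triggered by added potassium and thallium sulfate stimulus; B-score of peak minus minimum fluorescence over baseline after thallium stimulus; more negative B-score means stronger Kir2.1 block with less thallium influx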
# KCNQ1 inh: inhibitors of human KCNQ1 potassium channel | P51787 | CHO-K1 KCNQ1, FluxOR thallium flux fluorescence; active compounds read high | B-score at 10 µM | 310,000 tested, 1.3% active | AID 2642;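 active means compounds whose thallium flux B-score, printed positive for inhibition, exceeds three library SD while starting fluorescence stays within three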;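 further: channel opened by potassium depolarization with thallium stimulus after 20 min compound exposure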
# hERG rescue: compounds protecting human hERG from proarrhythmic drug block. activation (rescue from dofetilide block), less the hit threshold, % at 10 µM. CHO-hERG, FluxOR thallium flux, dofetilide IC70 present. Q12809. 310,000 tested, 0.51% active. AID 1511;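 active means activation above the mean of controls blocked by dofetilide plus 5 SD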;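 further: thallium influx through hERG after potassium depolarization seen as dye fluorescence rise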
# KCNK3 inh: human KCNK3 channel inhibition, primary screen; 340,000 tested, 0.84% active; CHO-KCNK3 thallium flux, FluxOR fluorescence; active compounds read low; B-score at 10 µM; AID 602410;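 active means B-score under library mean minus 4 SD, starting fluorescence ratio at most library mean plus 5 SD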;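 further: more negative B-score means stronger inhibition of thallium flux through KCNK3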
# KCNK9 block: human KCNK9 channel inhibition; 310,000 tested, 1.2% active; AID 488922; Q9NPC2; HEK293 KCNK9, FluxOR thallium flux fluorescence; active compounds read low; B-score at 10 µM;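 active means ratio B-score over 3 SD below the library mean, with starting fluorescence within 5 SD of its mean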;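 further: negative B-score means less thallium flux so channel inhibition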
# Target sequence (Q9NPC2 whole entry, looked up): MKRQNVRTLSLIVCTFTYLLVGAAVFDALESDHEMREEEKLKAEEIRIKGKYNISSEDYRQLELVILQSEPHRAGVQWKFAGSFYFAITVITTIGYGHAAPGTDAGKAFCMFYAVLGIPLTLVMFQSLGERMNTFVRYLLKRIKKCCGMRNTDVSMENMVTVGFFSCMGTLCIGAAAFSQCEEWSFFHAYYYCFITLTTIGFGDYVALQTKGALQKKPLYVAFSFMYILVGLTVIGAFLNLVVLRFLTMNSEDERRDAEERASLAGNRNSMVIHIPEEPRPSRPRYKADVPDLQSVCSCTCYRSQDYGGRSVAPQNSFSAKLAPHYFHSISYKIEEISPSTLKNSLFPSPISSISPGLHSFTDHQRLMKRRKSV
# Numbers stand for hits; n = inactive; x = not tested or not shown.
SMILES,KCNQ1 pot,Kir21 block,KCNQ1 inh,hERG rescue,KCNK3 inh,KCNK9 block
CCCCN(CCCC)C(=O)c1cc(Cl)ccc1[N+](=O)[O-],n,-6.97,n,n,n,n
Cc1ccc(C(C)C)c(OCCNC(=S)Nc2cccc3ccccc23)c1,n,n,8,n,n,n
COc1ccccc1C(=O)NC(CCSC)C(=O)OC(C)C(=O)NC1CC1 (stereo not given),n,n,n,n,n,n
Cc1ccc(C)c(NS(=O)(=O)c2c(C)ccc3nsnc23)c1,n,n,n,n,n,n
Cc1ccc2nsnc2c1S(=O)(=O)N(Cc1cc2cccc(C)c2[nH]c1=O)CC1CCCO1 (stereo not given),n,n,n,n,n,n
COc1cc(/C=C/C(=O)c2cccc([N+](=O)[O-])c2)cc(OC)c1OC,n,-4.7,n,n,n,n
COc1ccc(NC(=O)/C(=C/c2ccc(OC(C)=O)c(OC)c2)NC(C)=O)cc1,88,n,n,n,n,n
Oc1c(N=Nc2ccccn2)ccc2ccccc12,29,n,n,25,n,n
CCOC(=O)NC(=S)Nc1ccc(C(C)(C)C)cc1Br,22,n,n,11,n,n
NNc1nc(Nc2ccc([N+](=O)[O-])cc2)nc(N2CCCCCC2)n1,n,n,6,n,n,n
CCc1ccc(NC(=O)N(C2CCC(C)CC2)C2CCN(C(C)=O)CC2)cc1 (stereo not given),n,n,n,n,n,n
O=C(NC1CCCCC1)C(c1ccccc1)N1CCCC1 (stereo not given),n,n,n,n,n,n
COC(=O)/C(=C/c1cn(C(C)=O)c2ccccc12)[N+](=O)[O-],x,x,x,x,n,x
CCN(c1ccccc1)S(=O)(=O)c1ccc(NC(=O)c2nc(S(C)(=O)=O)ncc2Cl)cc1,17,n,n,n,n,n
C=CC[C@@H](Cc1ccc(F)cc1)C(=O)OC[C@@H]1CCCN1C(=O)[C@H](CC=C)CC(=O)NCCO,x,x,x,x,n,x
CCCCOC(=O)Cn1c(=O)n(CC(=O)OCCCC)c2ccccc21,n,-6.1,n,n,n,n
O=C(COc1ccc(Cl)cc1)Nc1ccc(C(=O)O)cc1NC(=O)COc1ccc(Cl)cc1,n,n,n,n,n,n
COc1cc(CCCN2C(=S)NC[C@@H]2CC2CCCCC2)cc(OC)c1OC,n,-4.3,n,n,n,n
COc1ccc(S(=O)(=O)Nc2ccccc2C(=O)NCc2cccnc2)cc1OC,n,n,n,n,n,n
COCCCn1c(SCC(=O)N2CCc3ccccc32)nnc1-c1ccco1,n,n,n,n,n,n
CCCOC1CCCN(Cc2nc(-c3cnccn3)no2)C1 (stereo not given),n,n,n,n,n,n
Cc1ccc(-c2cc(C(=O)N/N=C/C(Br)=C/c3ccccc3)n[nH]2)o1,n,n,n,n,n,-7
O=C(Cn1cncn1)c1ccccc1,n,n,n,n,n,n
COc1ccc(NC(=S)NC(=O)CC(C)C)c(OC)c1,n,n,n,n,n,n
CN(CC(=O)NCCc1ccc(F)cc1)Cc1cccc(Cl)c1,n,-7.3,n,n,n,n
SMILES,KCNQ1 pot,Kir21 block,KCNQ1 inh,hERG rescue,KCNK3 inh,KCNK9 block
CN(CC(=O)Nc1ccc(Br)cc1)Cc1ccccc1,n,n,n,n,n,-6.8
CNCCCCOc1ccccc1-c1ccccc1,n,-6.42,n,n,n,n
COc1cccc(NC(=S)NCCN2CCOCC2)c1,12,n,n,n,n,n
COC(=O)[C@@H](NC(=O)N1CCC(Cc2ccccc2)CC1)C(C)C,n,n,n,n,n,n
CC1CCC(C(C)C)C(OCC(O)CNC(C)c2ccccc2)C1 (stereo not given),n,n,n,n,n,n
Cc1ccc(S(=O)(=O)Oc2ccc(/C=C3/C(=N)N4C(=NC3=O)SN=C4S(C)(=O)=O)cc2)cc1,n,n,n,n,n,n
COc1ccccc1NC(=O)C(C)OC(=O)CCC1CCCCC1 (stereo not given),n,n,n,n,-8.87,n
O=C(NC(=S)N1CCOCC1)C12CC3CCC(CC(C3)C1)C2,n,n,n,n,n,n
COc1ccc(CCNC(=O)COC(=O)Cc2cccc3ccccc23)cc1,n,-11.6,n,n,n,n
COc1ccc(C(=O)NC2CC2)cc1OC1CCN(Cc2ccc(F)cc2)CC1,n,n,n,n,n,n
O=c1cc(CNc2cc(C(F)(F)F)cc(C(F)(F)F)c2)nc2sccn12,n,n,n,n,n,-7.4
CC[n+]1c(C=C2C=C(C)OC(C)=C2)sc2ccccc21,n,n,10,n,n,n
COc1cc(C)c(C)cc1S(=O)(=O)n1c(C)nc2ccccc21,n,-5.1,n,n,n,n
COc1ccc(C)cc1NC(=O)C(=O)NNC(=O)COc1ccc(Cl)cc1,59,n,n,87.7,n,n
CCn1c(SCc2cccc(C(=O)O)c2)nnc1-c1ccccc1,n,n,n,n,n,n
COc1ccc(-c2csc3ncnc(N4CCN(S(=O)(=O)c5cccc(C(F)(F)F)c5)CC4)c23)cc1,n,n,n,n,n,-7.11
O=C(NCc1ccccn1)C1CCCN(S(=O)(=O)c2cc(Cl)ccc2Cl)C1 (stereo not given),x,x,x,x,n,x
Cc1ccc(S(=O)(=O)N2CCOCC2)cc1C(=O)Nc1cc(S(=O)(=O)N2CCCCC2)ccc1O,x,x,x,x,n,x
CCOc1cc(/C=C2/C(=O)ON=C2C)cc(Br)c1O,n,n,9,n,n,n
O=C(COc1ccccc1Cl)NC(=S)Nc1ccccc1N1CCCC1,7,n,n,8.5,n,-13
O=S(=O)(c1ccccc1F)N1CCc2ccccc2C1,n,n,n,n,n,n
CCn1c(COc2ccc(Cl)cc2)nnc1SCc1ccc(C#N)cc1,n,-4.8,n,n,n,n
Cc1ccc(/C=C2\SC(N3CCN(C(c4ccccc4)c4ccccc4)CC3)=NC2=O)o1,n,n,n,n,n,n
Cn1ncc(Cl)c1C(=O)N1CCN(c2ccccc2)CC1,n,n,n,n,n,n
O=C(CNC(=O)C12CC3CC(CC(C3)C1)C2)N/N=C\c1ccccn1,n,n,n,n,n,n
SMILES,KCNQ1 pot,Kir21 block,KCNQ1 inh,hERG rescue,KCNK3 inh,KCNK9 block
CC(=O)Nc1ccc(SCC(=O)N(C)C2CCS(=O)(=O)C2)cc1 (stereo not given),n,n,n,n,n,n
O=C(COC(=O)CC(c1ccccc1)c1ccccc1)Nc1ccc(F)c(F)c1,n,n,6,n,x,n
COC(=O)/C(=C/c1cn(C)c2ccccc12)[N+](=O)[O-],n,-5.3,n,n,x,n
C=CCN(CC=C)C(=O)C1CCN(S(=O)(=O)c2ccc(-n3cnnn3)cc2)CC1,n,n,n,n,n,n
Cc1cccc(CSc2nc3ccccc3c(=O)n2C)c1,x,x,x,x,-9.3,x
Cc1cc(Cl)cc(C)c1OCC(=O)NC1CCCCCC1,x,x,x,x,n,x
